# Results from different studies.
# Compare with care: the assays were run in different laboratories.
# TEC: Tyrosine-protein kinase Tec (TEC, Homo sapiens, UniProt P42680)
# TEC phosphorylated: Tyrosine-protein kinase Tec, phosphorylated (TEC, Homo sapiens, UniProt P42680)
SMILES,target,test,conditions,endpoint,result
C[C@@H]1CN(c2cc(-c3nn(C)c4ccc(OC5(C)CC5)cc34)ncn2)C[C@H](C)O1,TEC,"cell-free assay, competition with immobilised ligand",1 µM,remaining binding,100%
CC(C)(C)c1nc2c(s1)c1nc(N)ncc1c1ccc(NS(=O)(=O)c3c(F)cccc3F)c(F)c12,TEC,"enzyme activity, inhibitor, radiometric",1 µM,remaining activity,87%
CC(=O)N1CCC(c2ccc(C(=O)NC3=NCCN3)cc2C(F)(F)F)CC1,TEC,"binding, competition with immobilised ligand",1 µM,remaining binding,100%
O=C1Nc2ccc(Cl)cc2C1=Cc1cc(Cl)c(O)c(Cl)c1,TEC,cell-free assay,0.5 µM,remaining signal,109%
O=C(O)[C@@H]1[C@@H](Cn2nnc3ccccc3c2=O)CC[C@H]1C(=O)c1ccc(OCCC2CCOCC2)cc1,TEC,"binding, competition with immobilised ligand",1 µM,remaining binding,95%
Cc1ccc(NC(=O)c2ccc(C)c(C(F)(F)F)c2)cc1C#Cc1nn(C2CCC(O)CC2)c2ncnc(N)c12 (centres unmarked),TEC phosphorylated,"enzyme activity, inhibitor",10 µM,remaining activity,24%
NS(=O)(=O)c1cc(NC(=O)C2(c3ccccc3Cl)CC2)ccc1Oc1cccc(Cl)c1,TEC,"binding, competition with immobilised ligand",1 µM,remaining binding,81%
CNC(=O)c1cc(Oc2ccc(NC(=O)Nc3ccc(Cl)c(C(F)(F)F)c3)cc2)ccn1,TEC,cell-free assay,0.5 µM,remaining signal,101%
CCN(CC)c1ccc(C2=NNC(=O)CC2C)cc1[N+](=O)[O-] (centres unmarked),TEC phosphorylated,"enzyme activity, inhibitor",10 µM,remaining activity,64%
CN(C)C(=O)Cn1cc(-c2nc(C3(c4ccc(-c5cnc(N)nc5)cc4)CC3)no2)cn1,TEC,"binding, competition with immobilised ligand",1 µM,remaining binding,93%
O=C(Nc1cnn(-c2csc(C(=O)NC3COC3)c2)c1)Nc1c(F)cccc1Cl,TEC,"enzyme activity, inhibitor",5 µM,remaining activity,97.7%
CC(=O)N1CCC(c2ccc(C(=O)NC(=N)N)cc2C(F)(F)F)CC1,TEC,"binding, competition with immobilised ligand",1 µM,remaining binding,100%
CC/C(=N\NC(=O)NCc1cccc(O)c1)c1ccc(O)c(C)c1O,TEC,"enzyme activity, inhibitor",0.1 µM,inhibition,0.2%
CCCOc1ccc(OC)c(F)c1C(=O)c1ccc(C(=O)N[C@@H]2CNC[C@H]2NC(=O)c2ccc3[nH]ncc3c2)cc1,TEC phosphorylated,"enzyme activity, inhibitor",10 µM,remaining activity,50%
COc1cc(Cl)c(C(=O)N[C@@H](CN[C@H]2CC[C@@H](N)CC2)Cc2ccc(C#N)cc2)cc1-c1ccc(CN[C@H](C)c2ccc(C)cc2)o1,TEC phosphorylated,"enzyme activity, inhibitor",1 µM,remaining activity,90%
Cc1cc(NC(=O)c2cccc3cc(-c4cccc5[nH]nc(N)c45)ccc23)ccc1F,TEC phosphorylated,"enzyme activity, inhibitor",0.1 µM,activity vs control,90%
CC(C)[C@H](NC(=O)c1cc(-c2cnn3cc(-c4ccc(OCCN5CCCCC5)cc4)cnc23)cs1)C(F)(F)F,TEC,"enzyme activity, inhibitor, radiometric",15 nM,inhibition,0%
CC(C)(O)[C@H]1CC[C@H](Nc2ccc3ncc(-c4cccc(C(F)(F)F)c4)n3n2)CC1,TEC,"enzyme activity, inhibitor",1 µM,remaining activity,104%
Oc1cccc(-c2nc(N3CCOCC3)c3oc4ncccc4c3n2)c1,TEC,cell-free assay,0.5 µM,remaining signal,113%
Nc1ncnc2occ(-c3ccc(NC(=O)Nc4cc(C(F)(F)F)ccc4F)cc3)c12,TEC,"cell-free assay, inhibitor",20 µM,remaining signal,53%
